Bioassay records from PubChem BioAssay.
Sampled rows, rich in hits. Any-hit rate of the full collection: about 3.8%.
RGS4 inh: RGS4 inhibitors, primary screen, cell-based, HEK293 M3R inducible RGS4, calcium flux; Regulator of G-protein signaling 4 (Homo sapiens), P49798; Fluo-4 calcium flux; active compounds read high; triggered by carbachol at its EC20; AID 463165, 2010; actives 0.45% (n = 310,000); B-score at 10 µM;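 active means B-score, a plate-corrected calcium signal, over three deviations above library mean, with baseline fluorescence within five deviations of library mean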;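 further: RGS4 expression induced by doxycycline in cells with stable M3 receptor; B-score is computed from the integrated fluorescence ratio over baseline after carbachol; higher B-score means a larger calcium signal and so more RGS4 inhibition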
Target sequence (P49798 whole entry, looked up): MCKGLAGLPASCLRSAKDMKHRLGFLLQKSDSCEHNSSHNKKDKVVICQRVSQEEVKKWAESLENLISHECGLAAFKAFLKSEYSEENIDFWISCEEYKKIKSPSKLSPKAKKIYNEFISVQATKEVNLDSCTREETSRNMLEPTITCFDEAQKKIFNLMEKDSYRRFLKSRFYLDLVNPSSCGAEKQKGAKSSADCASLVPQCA
MrgX1 agonist: agonists of human MrgX1 receptor, primary screen, HEK293 cells, Fluo-4 calcium flux | Mas-related G-protein coupled receptor member X1 (Homo sapiens), Q96LB2 | Fluo-4 calcium fluorescence, agonist mode; active compounds read high | B-score at 10 µM | actives 0.44% (n = 310,000);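 active means calcium response B-score plate-corrected fluorescence ratio at least 3 library SD, with starting fluorescence B-score inside 5 SD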
Target sequence (Q96LB2 whole entry, looked up): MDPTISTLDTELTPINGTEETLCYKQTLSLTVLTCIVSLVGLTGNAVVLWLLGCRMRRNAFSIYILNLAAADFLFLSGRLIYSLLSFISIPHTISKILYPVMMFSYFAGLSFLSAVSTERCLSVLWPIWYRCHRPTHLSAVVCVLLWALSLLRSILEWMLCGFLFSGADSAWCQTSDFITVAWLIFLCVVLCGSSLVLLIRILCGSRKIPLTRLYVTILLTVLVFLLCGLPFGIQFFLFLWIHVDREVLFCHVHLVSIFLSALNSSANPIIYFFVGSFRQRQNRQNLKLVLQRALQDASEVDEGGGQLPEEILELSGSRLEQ
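Assay system: MrgX1-expressing HEK293 cells / Amount: fifteen thousand cells per well / Doses: test compound in the initial addition of three / Timing: cells plated overnight, dye loaded 0.5 h 37 °C, 0.5 h room temperature / Technique: kinetic calcium dye fluorescence, Fluo-4 NW / Control set: positive and negative controls per plate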
RGS4 pot: RGS4 potentiators or activators, primary screen, cell-based, HEK293 M3R inducible RGS4, calcium flux; AID 463111, 2010; carbachol calcium flux Fluo4; active compounds read low; actives 0.92% (n = 310,000); B-score at 10 µM;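 active means B-score of the integrated calcium signal more than 4 SD below the library mean, with starting fluorescence not abnormally high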;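 further: negative B-score means reduced calcium response which marks RGS4 activation or potentiation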
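Reagent: ECmax carbachol challenge; Test system: M3R-expressing HEK293 line, RGS4 induced by doxycycline; Schedule: overnight RGS4 induction, 30 min dye load 37 °C, 20 min compound RT; Detection: calcium dye Fluo4 fluorescence; Read-out: Agonist-evoked peak-minus-minimum fluorescence over baseline, integrated ratio, B score.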
MrgX1 antag: antagonists of human MrgX1 receptor, primary screen, HEK293 cells, Fluo-4 calcium flux. actives 1.3% (n = 310,000). Mas-related G-protein coupled receptor member X1 (Homo sapiens), Q96LB2. B-score at 10 µM. BAM8-22 antagonism; active compounds read low;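 active means calcium-response B-score plate-corrected more than 3 library SD below zero, starting fluorescence within 5 deviations, no agonist response on first addition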;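 further: peak minus trough fluorescence over baseline after final BAM8-22 challenge near maximal dose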
MrgX1 allo act: positive allosteric modulators of MrgX1, primary screen, HEK293 cells, Fluo-4 calcium flux; FDSS; active compounds read high; B-score at 10 µM; actives 0.63% (n = 310,000);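 active means plate-corrected calcium response at least 3 library SD above typical, normal starting fluorescence, not activating the receptor alone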;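 further: compound read alongside a low EC10 to EC30 dose of BAM8-22 agonist; peak minus trough fluorescence over baseline measured at the second addition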
Lipid droplet: inhibitors of hepatocyte lipid droplet formation, primary screen, imaging, high-throughput imaging, BODIPY stain; AID 1656, 2009; actives 0.4% (n = 240,000); AML12 mouse hepatocytes, oleate lipid droplets; inhibition, % at 6.5 µM;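 active means lipid droplet intensity inhibited by at least 50%, with more than 500 cells counted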
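Material: mouse AML12 hepatocyte cell line, fixed after treatment; Timing: compound with oleate, overnight; Technique: high-content imaging of BODIPY-stained droplets and DAPI nuclei; Probe or stimulus: oleate, 100 µM final; Dosing: compound at 6.5 µM only.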
RGS4 block valid: enhanced carbachol calcium response, M3R/RGS4 cells, RGS4 inhibitor project, cell-based, validation screen, HEK293 M3R/RGS4, calcium flux; actives 65% (n = 1,700); shares compounds with RGS4 inh; carbachol calcium Fluo-4 fluorescence; carbachol added at its EC20; 0 = buffer wells, 100 = carbachol control; calcium response, % at 10 µM;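 active means duplicate-averaged calcium response above the buffer-only control mean plus 5 SD of those controls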;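 further: integrated fluorescence ratio F max minus min over baseline F0; higher response in RGS4-induced cells means RGS4 inhibition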
RGS4 uninduced: carbachol calcium response in non-induced M3R cells, confirmation, counter-screen for RGS4 inhibitor project, cell-based, HEK293 M3R | shares compounds with RGS4 inh | carbachol calcium Fluo-4; submaximal (EC20) carbachol stimulus; buffer wells 0%, carbachol control wells 100% | activity (percent), % at 10 µM | actives 20% (n = 1,900) | AID 493000, 2010; call rule not given here;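 further: RGS4 induction absent so cells express M3R without RGS4; higher means more calcium signal and flags a non-specific hit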
M3R basal Ca ctr: second counter-screen for RGS4 inhibitors: non-induced cells without carbachol; actives 22% (n = 1,900); HEK293 M3R/RGS4 non-induced, Fluo-4 calcium, no carbachol; normalised: buffer wells 0%, carbachol wells 100%; shares compounds with RGS4 inh; calcium response (agonist-mode artifact), % at 10 µM;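 active means duplicate-averaged calcium rise in uninduced cells above buffer wells' mean plus 5 SD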
The depositor's hits bear a star; i = inactive; . = no result given.

SMILES | RGS4 inh | MrgX1 agonist | RGS4 pot | MrgX1 antag | MrgX1 allo act | Lipid droplet | RGS4 block valid | RGS4 uninduced | M3R basal Ca ctr
CCOC(=O)CN1C(=O)C(=O)N(Cc2ccccc2F)C1=O | i | i | i | i | i | . | . | . | .
CC(=O)/C=C1/C(=O)Nc2ccccc21 | 18* | i | i | i | i | 4 | 34%* | 44%* | 26%*
Cc1ccc(C)c(S(=O)(=O)N2CCN(C(=O)c3ccnn3C)CC2)c1 | i | i | i | i | i | 2 | . | . | .
CC(C)(C)c1cc(NCCCn2ccnc2)n2ncc(-c3ccccc3)c2n1 | 9* | i | i | i | i | 15 | 10%* | i | i
COc1ccc(OC)c(C2CC(c3c(-c4ccccc4)c4cc(Cl)ccc4[nH]c3=O)=NN2S(C)(=O)=O)c1 (stereo not drawn) | i | i | i | i | i | . | . | 49%* | 36%*
COCCNC(=S)N(CCc1c(C)[nH]c2ccc(Cl)cc12)Cc1cccs1 | 5* | i | i | i | i | 0 | 6.0%* | i | i
COc1cc(OC)cc(-c2nn[nH]n2)c1 | i | i | i | i | i | -1 | . | . | .
CN(C)c1ccc(C(C[N+](=O)[O-])c2c(N)n(C)c(=O)n(C)c2=O)c(F)c1C#N (stereo not drawn) | 22* | 31* | i | i | i | -1 | 62%* | i | i
Cc1cc(-c2ccc3c(c2)COc2c4ccccc4nn2-3)on1 | i | i | i | i | i | . | . | . | .
O=C1NC(c2ccccc2)=C(c2ccc3ccccc3n2)C(c2ccccc2)N1 (stereo not drawn) | i | i | i | i | i | -3 | . | . | .
Cc1noc(NS(=O)(=O)c2ccc(N/C=C/C(=O)c3ccc(F)cc3)cc2)c1C | i | i | i | i | i | -3 | . | i | i
Cc1cc([N+](=O)[O-])ccc1NC(=O)Nc1ccc(F)cc1F | i | i | i | i | i | 1 | . | . | .
Cn1c(SCC(=O)Nc2ccc3c(c2)oc2ccccc23)nnc1-c1ccccc1 | 5.1* | i | i | i | i | -2 | 7.5%* | i | i
CC1(C)CC(=O)c2sc(NC(=O)c3ccco3)nc2C1 | i | i | i | i | i | . | . | . | .
COc1ccc(NS(=O)(=O)c2ccc(Cl)c(N)c2)cc1Br | 8.6* | i | i | i | i | -16 | 15%* | 32%* | i
Cc1cc(=O)[nH]c2ccccc12 | i | i | i | i | i | . | . | . | .
Cc1sc2nc(-c3cccs3)oc(=O)c2c1C | i | i | i | i | i | -4 | . | . | .
CCOC(=O)c1c(-c2ccc(C)o2)csc1NC(=O)CSc1nnnn1-c1ccccc1 | 9.9* | i | i | i | i | . | i | i | i
COC(=O)[C@@H](Cc1c[nH]c2ccccc12)NC(=O)c1ccc2c(c1)OCO2 | i | i | i | i | i | 8 | . | . | .
COc1ccc(C2=NC(C)(C)Cc3cc(OC)c(OC)cc32)cc1 | i | i | i | i | i | . | . | . | .
CCN(C(=O)c1ccco1)c1nnc(-c2cccnc2)s1 | i | i | i | i | i | -9 | . | . | .
Cc1ccc(S(=O)(=O)N2CCc3ccccc3C2)cc1 | i | i | i | i | i | 20 | . | . | .
CC(=O)N1CC(=O)N=C1SCC(=O)Nc1nc(-c2ccccc2)c(-c2ccccc2)s1 | 8.7* | i | i | i | i | -24 | 29%* | i | i
CC(C)C1CC(CCN2CCCCC2)(c2ccccc2)CCO1 (stereo not drawn) | i | i | i | i | i | -3 | . | . | .
O=C(Nc1cccc(F)c1)/C(=C\c1cccnc1)NC(=O)c1ccco1 | i | i | i | i | i | 11 | . | . | .
SMILES | RGS4 inh | MrgX1 agonist | RGS4 pot | MrgX1 antag | MrgX1 allo act | Lipid droplet | RGS4 block valid | RGS4 uninduced | M3R basal Ca ctr
Cc1ccc(-c2nc3cnccn3c2Nc2c(C)cccc2C)o1 | 6.3* | i | i | i | i | . | 8.0%* | i | 26%*
O=S(=O)(CCc1ccncc1)C1Cc2cccc3cccc1c23 (stereo not drawn) | i | i | i | i | i | -5 | . | . | .
CCC(=O)NCCc1nc2cc(NC(=O)c3ccco3)ccc2n1C | i | i | i | i | i | -1 | i | i | i
O=C(CCN1Cc2ccccc2C1)c1ccc2c(c1)OCCO2 | 17* | i | i | i | i | . | 95%* | i | 23%*
Cc1oc(-c2ccc(Cl)cc2)nc1CS(=O)CC(=O)NC1CCCC1 (stereo not drawn) | i | i | i | i | i | 10 | . | . | .
COc1ccc(C2=CC(c3sccc3C)n3nnnc3N2)cc1 (stereo not drawn) | i | i | i | i | i | . | . | . | .
O=C(/C=C/c1ccco1)Nc1nc(-c2ccccn2)cs1 | 12* | i | i | i | i | 16 | 22%* | i | i
COc1cc(/C=C/C(=O)c2c(O)ccc3c(C)cc(=O)oc23)ccc1O | i | i | i | i | 6.7* | 8 | . | i | i
C/C(=N\Nc1ccc(C(=O)O)cc1)c1ccc(Br)cc1 | 4.7* | i | i | i | i | -6 | 20%* | 35%* | i
